# What was measured:
# [1] = target: T1, Amine oxidase [flavin-containing] B (Homo sapiens, UniProt P27338); assay: Inhibition of recombinant human MAO-B using p-tyramine as substrate preincubated for 15 mins followed by substrate addition measured after 20 mins by amplex red reagent based fluorescence assay
# T1 sequence (P27338 whole entry): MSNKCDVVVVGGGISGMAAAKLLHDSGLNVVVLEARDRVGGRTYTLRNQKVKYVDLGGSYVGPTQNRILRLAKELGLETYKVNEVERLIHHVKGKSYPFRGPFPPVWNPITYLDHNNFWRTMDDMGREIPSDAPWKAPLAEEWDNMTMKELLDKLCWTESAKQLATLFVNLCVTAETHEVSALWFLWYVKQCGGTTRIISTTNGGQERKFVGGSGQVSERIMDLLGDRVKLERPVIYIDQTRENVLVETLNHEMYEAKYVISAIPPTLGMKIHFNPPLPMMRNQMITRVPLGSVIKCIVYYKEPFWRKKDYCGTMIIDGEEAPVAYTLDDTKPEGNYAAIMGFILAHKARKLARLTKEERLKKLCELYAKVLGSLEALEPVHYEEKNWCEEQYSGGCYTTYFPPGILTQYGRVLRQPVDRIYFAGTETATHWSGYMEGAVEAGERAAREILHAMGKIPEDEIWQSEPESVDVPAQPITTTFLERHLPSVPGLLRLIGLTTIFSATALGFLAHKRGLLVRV
# Homo sapiens = species: Homo sapiens; assay: Selectivity index, ratio of IC50 for recombinant human MAO-A to IC50 for recombinant human MAO-B
# Method in brief: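 Commercial human MAO-A (1.1 μg protein) and MAO-B (7.5 μg protein) adjusted to equal velocity (165 pmol p-tyramine/min). Compounds from 10 mM DMSO stock diluted in 0.05 M potassium phosphate, pH 7.4. Preincubated with enzyme 15 min at 37 °C in the dark; 200 μM Amplex Red, 2 U/mL HRP, 2 mM p-tyramine added for 20 min at 37 °C.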
# [2] = target: T2, Amine oxidase [flavin-containing] A (Homo sapiens, UniProt P21397); assay: Inhibition of recombinant human MAO-A using p-tyramine as substrate preincubated for 15 mins followed by substrate addition measured after 20 mins by amplex red reagent based fluorescence assay
# T2 sequence (P21397 whole entry): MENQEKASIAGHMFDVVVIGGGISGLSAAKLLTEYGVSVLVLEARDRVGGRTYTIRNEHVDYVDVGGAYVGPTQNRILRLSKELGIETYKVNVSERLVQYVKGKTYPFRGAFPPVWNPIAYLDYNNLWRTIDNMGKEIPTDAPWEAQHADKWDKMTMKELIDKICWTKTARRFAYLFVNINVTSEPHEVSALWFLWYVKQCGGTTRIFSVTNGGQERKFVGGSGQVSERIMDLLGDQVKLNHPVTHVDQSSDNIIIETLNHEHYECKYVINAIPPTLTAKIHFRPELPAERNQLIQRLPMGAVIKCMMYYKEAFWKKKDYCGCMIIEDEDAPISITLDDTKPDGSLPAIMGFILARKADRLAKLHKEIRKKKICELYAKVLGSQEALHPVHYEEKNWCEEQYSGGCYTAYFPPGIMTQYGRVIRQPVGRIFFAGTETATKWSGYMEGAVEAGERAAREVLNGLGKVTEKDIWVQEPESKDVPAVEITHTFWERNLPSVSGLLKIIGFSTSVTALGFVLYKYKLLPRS
# [3] = Permeability of the compound in PBS/EtOH at […] after 16 hrs by PAMPA; format: ADME; conditions: read-out: Peff
# [4] = target: Amyloid-beta precursor protein (Homo sapiens) (UniProt P05067); assay: Inhibition of self-induced Amyloid beta (1 to 42) (unknown origin) aggregation at 25 uM after 48 hrs by thioflavin T-based fluorometric assay relative to control
# Sequence of Amyloid-beta precursor protein (Homo sapiens) (P05067 whole entry): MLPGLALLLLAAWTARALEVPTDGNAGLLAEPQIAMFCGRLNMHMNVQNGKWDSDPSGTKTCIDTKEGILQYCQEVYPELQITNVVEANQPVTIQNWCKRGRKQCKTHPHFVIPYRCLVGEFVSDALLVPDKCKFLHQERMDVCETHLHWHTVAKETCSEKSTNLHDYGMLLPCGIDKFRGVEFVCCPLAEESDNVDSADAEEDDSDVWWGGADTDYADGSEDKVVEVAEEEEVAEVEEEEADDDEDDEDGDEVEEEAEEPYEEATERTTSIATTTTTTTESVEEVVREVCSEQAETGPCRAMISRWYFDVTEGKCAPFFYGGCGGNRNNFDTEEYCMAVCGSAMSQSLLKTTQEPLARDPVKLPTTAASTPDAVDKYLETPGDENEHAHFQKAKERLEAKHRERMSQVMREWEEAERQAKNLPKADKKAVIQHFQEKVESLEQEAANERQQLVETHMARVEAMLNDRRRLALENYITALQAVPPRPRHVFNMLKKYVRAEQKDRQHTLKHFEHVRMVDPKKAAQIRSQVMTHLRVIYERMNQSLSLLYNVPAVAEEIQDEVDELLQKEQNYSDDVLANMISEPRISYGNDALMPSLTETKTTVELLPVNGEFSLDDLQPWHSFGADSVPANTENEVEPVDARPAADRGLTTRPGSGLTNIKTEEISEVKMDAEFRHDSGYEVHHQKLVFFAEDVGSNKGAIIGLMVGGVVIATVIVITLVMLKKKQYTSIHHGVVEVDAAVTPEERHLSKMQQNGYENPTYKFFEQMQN
# Method in brief: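 Aβ1-42 stock (2000 μM in 1% ammonium hydroxide) diluted in 50 mM phosphate pH 7.4. Peptide (final 25 μM) incubated with or without compound (25 μM) at 37 °C for 48 h. Then diluted in 50 mM glycine-NaOH pH 8.0 containing 5 μM thioflavin T, read after 5 min (ex 446/em 490 nm). Inhibition = (1 − IFi/IFc) × 100 after blank subtraction. Mean ± SD of three independent experiments.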
# Mus musculus [5] = assay: Acute toxicity in Kunming mouse assessed as effect on serum ALT level at 2.4 mmol/kg, po administered as single dose via gavage measured continuously for first 4 hrs, intermittently for next 24 hrs and occasionally thereafter for 14 days; format: organism-based; conditions: in vivo
# Method in brief: (§1)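 Male KM mice (18–20 g), fasted overnight, given one oral 2.4 mmol/kg dose suspended in 0.5% CMC-Na. On day 14, orbital blood was collected before decapitation and serum AST and ALT activities measured against a control group. Mean ± SD of three independent experiments.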
# Mus musculus [6] = assay: Acute toxicity in Kunming mouse assessed as abnormal change in food consumption at 2.4 mmol/kg, po administered as single dose via gavage measured continuously for first 4 hrs, intermittently for next 24 hrs and occasionally thereafter for 14 days; format: organism-based; conditions: in vivo
# Method in brief: (§2)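 Male KM mice (22 days old, 18–20 g), 15 in total, randomly split into 3 groups of 5. Kept on a 12 h light/dark cycle at 20-22 °C and 60-70% humidity, fasted overnight with free water. Single oral dose of 2.4 mmol/kg suspended in 0.5% CMC-Na. Mortality, behaviour, water and food intake, and body weight followed over 14 days.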
# Mus musculus [7] = assay: Hepatotoxicity in Kunming mouse at 2.4 mmol/kg, po administered as single dose via gavage measured continuously for first 4 hrs, intermittently for next 24 hrs and occasionally thereafter for 14 days by […]; format: toxicity, organism-based; conditions: in vivo
# Method in brief: (§3)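 Male KM mice (18–20 g) received a single oral 2.4 mmol/kg dose in 0.5% CMC-Na suspension after an overnight fast. All animals were sacrificed on day 14 after dosing, and heart, liver and kidneys were examined macroscopically for damage.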
# Mus musculus [8] = assay: Cardiotoxicity in Kunming mouse at 2.4 mmol/kg, po administered as single dose via gavage measured continuously for first 4 hrs, intermittently for next 24 hrs and occasionally thereafter for 14 days by […]; format: toxicity, organism-based; conditions: in vivo; method in brief: as §3
# Mus musculus [9] = assay: Acute toxicity in Kunming mouse assessed as abnormal change in water consumption at 2.4 mmol/kg, po administered as single dose via gavage measured continuously for first 4 hrs, intermittently for next 24 hrs and occasionally thereafter for 14 days; format: organism-based; conditions: in vivo; method in brief: as §2
# Mus musculus [10] = assay: Acute toxicity in Kunming mouse assessed as mortality at 2.4 mmol/kg, po administered as single dose via gavage measured continuously for first 4 hrs, intermittently for next 24 hrs and occasionally thereafter for 14 days; format: organism-based; conditions: in vivo; method in brief: as §2
# Mus musculus [11] = assay: Acute toxicity in Kunming mouse assessed as abnormal change in body weight at 2.4 mmol/kg, po administered as single dose via gavage measured continuously for first 4 hrs, intermittently for next 24 hrs and occasionally thereafter for 14 days; format: organism-based; conditions: in vivo; method in brief: as §2
# Mus musculus [12] = assay: Nephrotoxicity in Kunming mouse at 2.4 mmol/kg, po administered as single dose via gavage measured continuously for first 4 hrs, intermittently for next 24 hrs and occasionally thereafter for 14 days […]; format: toxicity, organism-based; conditions: in vivo; method in brief: as §3
# Mus musculus [13] = assay: Acute toxicity in Kunming mouse assessed as effect on serum AST level at 2.4 mmol/kg, po administered as single dose via gavage measured continuously for first 4 hrs, intermittently for next 24 hrs and occasionally thereafter for 14 days; format: organism-based; conditions: in vivo; method in brief: as §1
# [14] = target: T1, Amine oxidase [flavin-containing] B; assay: Irreversible inhibition of recombinant human MAO-B at 30 nM using p-tyramine as substrate preincubated for 15 to 60 mins followed by substrate addition and subsequent two-fold enzyme dilution measured after 15 mins by amplex red reagent based fluorescence assay; conditions: 0.25 h, 0.03 µM
# PC-12 = assay: Cytotoxicity against rat PC12 cells assessed as reduction in cell viability up to 100 uM after 24 hrs by MTT assay; format: cell-based; conditions: pc-12, 24 h
# Method in brief: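 PC12 cells grown at 37 °C, 5% CO2 in DMEM with 10% bovine calf serum and penicillin/streptomycin; seeded 10,000 cells/well, switched to serum-free medium, then exposed to compound (0–100 μM) for 24 h. MTT added for 4 h at 37 °C, formazan dissolved in DMSO, absorbance read at 570 nm (reference 630 nm). Mean ± SD of three independent experiments.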
SMILES,IC50 [1] [µM],Ratio IC50 (Homo sapiens),IC50 [2] [µM],further results
C#CCN(CCCCOc1ccc2ccc(=O)oc2c1)Cc1cccc(F)c1,1.55,44.6,69.1,
C#CCN(CCCOc1ccc2ccc(=O)oc2c1)Cc1cccc(F)c1,4.44,6.59,29.3,
C#CCN(CCOc1ccc2ccc(=O)oc2c1)Cc1cccc(F)c1,5.53,9.64,53.3,
C#CCN(CCCCOc1ccc2ccc(=O)oc2c1)Cc1ccccc1,0.978,91.4,89.3,
CCn1cc(C(=O)O)c(=O)c2cc(F)c(N3CCNC(C)C3)c(F)c21 (configuration not stated) [LOMEFLOXACIN],,,,Papp at 16 h [3]: 1.05 ×10⁻⁶ cm/s
C#CCN(CCCCOc1ccc2ccc(=O)oc2c1)Cc1cccc(OC)c1,2.34,33.6,78.6,inhibition [4]: 38.2%
C#CCN(C)Cc1ccccc1 [PARGYLINE],,,,Activity (Mus musculus [5]): Non-Toxic; Activity (Mus musculus [6]): Non-Toxic; Activity (Mus musculus [7]): Non-Toxic; Activity (Mus musculus [8]): Non-Toxic; Activity (Mus musculus [9]): Non-Toxic; Activity (Mus musculus [10]): Non-Toxic; Activity (Mus musculus [11]): Non-Toxic; Activity (Mus musculus [12]): Non-Toxic; Activity (Mus musculus [13]): Non-Toxic
C#CCN(C)CCCCOc1ccc2ccc(=O)oc2c1,0.027,121,3.28,inhibition (INH) [14]: Active; Activity (Mus musculus [5]): Non-Toxic; Activity (Mus musculus [6]): Non-Toxic; Activity (Mus musculus [7]): Non-Toxic; Papp at 16 h [3]: 8.92 ×10⁻⁶ cm/s; Activity (PC-12): Non-Toxic; Activity (Mus musculus [8]): Non-Toxic; Activity (Mus musculus [9]): Non-Toxic; inhibition [4]: 54%; Activity (Mus musculus [10]): Non-Toxic; Activity (Mus musculus [11]): Non-Toxic; Activity (Mus musculus [12]): Non-Toxic; Activity (Mus musculus [13]): Non-Toxic
C#CCN(CCCCOc1ccc2ccc(=O)oc2c1)Cc1ccc(F)c(F)c1,2.37,39.4,93.2,inhibition [4]: 30.6%
C[C@]12CC[C@@H]3c4ccc(O)cc4CC[C@H]3[C@@H]1CC[C@@H]2O [ESTRADIOL],,,,Papp at 16 h [3]: 8 ×10⁻⁶ cm/s
C#CCN(C)CCOc1ccc2ccc(=O)oc2c1,1.1,63.4,69.9,inhibition [4]: 36.4%
C#CCN(CCOc1ccc2ccc(=O)oc2c1)Cc1cccc(OC)c1,7.01,10.3,72.1,
C#CCN(CCCOc1ccc2ccc(=O)oc2c1)Cc1cccc(OC)c1,4.59,4.94,22.7,
C#CCN(CCOc1ccc2ccc(=O)oc2c1)Cc1ccc(F)c(F)c1,9.62,4.24,40.8,
C#CCN(CCCOc1ccc2ccc(=O)oc2c1)Cc1ccccc1,3.74,10.3,38.6,
C#CCN(CCCOc1ccc2ccc(=O)oc2c1)Cc1ccc(F)c(F)c1,4.86,10.1,49.2,
C#CCN(C)CCCOc1ccc2ccc(=O)oc2c1,1.08,34,36.9,inhibition [4]: 59.3%
C#CCN(CCCCOc1ccc2ccc(=O)oc2c1)Cc1ccc(OC)cc1,1.13,48.2,54.5,inhibition [4]: 49.1%

# The next lines start with results.
IC50 [1] [µM],Ratio IC50 (Homo sapiens),IC50 [2] [µM],SMILES,further results
7.58,10.2,77.4,C#CCN(CCCOc1ccc2ccc(=O)oc2c1)Cc1ccc(C(C)C)cc1,
7.38,15.8,116,C#CCN(CCCOc1ccc2ccc(=O)oc2c1)Cc1ccc(C)cc1,
3.5,10.1,35.4,C#CCN(CCCCOc1ccc2ccc(=O)oc2c1)Cc1ccc(C(C)C)cc1,
8.3,10.8,89.5,C#CCN(CCOc1ccc2ccc(=O)oc2c1)Cc1ccccc1,
5.64,10,56.4,C#CCN(CCOc1ccc2ccc(=O)oc2c1)Cc1ccc(C)cc1,
3.51,15.7,55,C#CCN(CCOc1ccc2ccc(=O)oc2c1)Cc1ccc(OC)cc1,
6.96,10.1,70,C#CCN(CCOc1ccc2ccc(=O)oc2c1)Cc1ccc(C(C)C)cc1,
6.08,9.87,60,C#CCN(CCCOc1ccc2ccc(=O)oc2c1)Cc1ccc(OC)cc1,
1.68,56.4,94.5,C#CCN(CCCCOc1ccc2ccc(=O)oc2c1)Cc1ccc(C)cc1,inhibition [4]: 50%

# Reference: ChEMBL document CHEMBL4190276, “Design, synthesis and evaluation of coumarin-pargyline hybrids as novel dual inhibitors of monoamine oxidases and amyloid-β aggregation for the treatment of Alzheimer's disease” (Eur J Med Chem, 2017)
